Test results taken from ChEMBL document CHEMBL1141109, “Synthesis of an estrogen receptor beta-selective radioligand: 5-[18F]fluoro-(2R,3S)-2,3-bis(4-hydroxyphenyl)pentanenitrile and comparison of in vivo distribution with 16alpha-[18F]fluoro-17beta-estradiol” (J Med Chem, 2005).

Experiments:
[1] = Biodistribution of [18F]-FEDPN in alpha estrogen receptor knock out mouse blood after 30 min; (n=3); assay type: ADME, organism-based; conditions: in vivo, 0.5 h
Method in brief: (§1)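 ERKO female mice (αERKO or βERKO), rested 48 h after shipping, placed on estrogen-free chow, and staged by daily vaginal smears. Injected in a nonestrous stage with 11 µCi [18F]FEDPN in 130 µL of 10% ethanol/saline. Killed at 30 min, 1 h or 2 h. Organs counted and reported as %ID/g ± SD, three animals per point.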

[2] = Biodistribution of [18F]FEDPN in alpha estrogen receptor knock out mouse uterus after 30 min; (n=3); assay type: ADME, organism-based; conditions: in vivo, 0.5 h
Method in brief: (§2)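 αERKO and βERKO mice, staged by daily vaginal smears and kept on estrogen-free chow, were studied in a nonestrous stage. Each mouse received 11 μCi of tracer in 130 μL of 10% ethanol/saline. Mice were killed at 30 min, 1 h or 2 h (n = 3 each). Organs were removed, blotted, weighed and gamma-counted against an injectate standard. Uptake is given as %ID/g ± SD.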

[3] = Biodistribution of [18F]FEDPN in beta estrogen receptor knock out mouse muscle after 30 min; (n=3); assay type: ADME, organism-based, Muscle tissue; conditions: in vivo, 0.5 h; method in brief: as §2
[4] = Biodistribution of [18F]-FEDPN in rat thymus after 2 hr when given in tail vein; (n=5); assay type: ADME, organism-based; conditions: in vivo, iv
Method in brief: (§3)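 Immature female Sprague–Dawley rats (<25 days old) anesthetized with isoflurane/O2. Given 20 µCi tracer by tail vein in 150 µL of 20% ethanol/saline. […] Killed at 30 min, 1 h or 2 h. Blood and organs blotted, weighed and gamma-counted against a standard dilution of the injectate. Reported as %ID/g ± SD, n=5.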

[5] = Biodistribution of [18F]FEDPN in alpha estrogen receptor knock out mouse kidney after 1 h; (n=3); assay type: ADME, organism-based; conditions: in vivo; method in brief: as §1
[6] = Biodistribution of [18F]-FEDPN in rat ovaries after 1 hr when given in tail vein; (n=5); assay type: ADME, organism-based, Female gonad; conditions: in vivo, iv; method in brief: as §3
[7] = Biodistribution of [18F]FEDPN in beta estrogen receptor knock out mouse bone after 2 h; (n=3); assay type: ADME, organism-based, Bone element; conditions: in vivo; method in brief: as §2
[8] = Biodistribution of [18F]FEDPN in beta estrogen receptor knock out mouse ovaries after 1 h; (n=3); assay type: ADME, organism-based, Female gonad; conditions: in vivo; method in brief: as §2
[9] = Biodistribution of [18F]FEDPN in beta estrogen receptor knock out mouse heart after 30 min; (n=3); assay type: ADME, organism-based; conditions: in vivo, 0.5 h; method in brief: as §2
[10] = Biodistribution of [18F]FEDPN in alpha estrogen receptor knock out mouse heart after 1 h; (n=3); assay type: ADME, organism-based; conditions: in vivo; method in brief: as §1
[11] = molecular target: Estrogen receptor (Mus musculus) (UniProt O08537+P19785); assay: Ratio of [18F]FEDPN uptake in uterus of ERbeta KO-mouse and ERalpha KO-mouse (nonestrus) after 1 hr
Sequence of Estrogen receptor (Mus musculus) (O08537 whole entry, looked up): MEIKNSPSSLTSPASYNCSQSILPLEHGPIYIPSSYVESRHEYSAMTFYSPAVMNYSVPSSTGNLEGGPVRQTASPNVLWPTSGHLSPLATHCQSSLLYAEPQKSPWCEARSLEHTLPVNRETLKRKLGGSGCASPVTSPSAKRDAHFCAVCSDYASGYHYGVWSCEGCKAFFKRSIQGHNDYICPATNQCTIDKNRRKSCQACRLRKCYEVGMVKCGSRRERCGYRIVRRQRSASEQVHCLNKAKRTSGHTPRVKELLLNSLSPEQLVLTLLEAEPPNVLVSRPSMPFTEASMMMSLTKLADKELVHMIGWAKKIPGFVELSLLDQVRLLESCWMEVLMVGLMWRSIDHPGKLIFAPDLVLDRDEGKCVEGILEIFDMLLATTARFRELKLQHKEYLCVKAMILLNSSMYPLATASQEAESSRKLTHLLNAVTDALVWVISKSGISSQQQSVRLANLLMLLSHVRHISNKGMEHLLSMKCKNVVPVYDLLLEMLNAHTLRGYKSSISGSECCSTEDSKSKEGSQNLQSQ
Sequence of Estrogen receptor (Mus musculus) (P19785 whole entry, looked up): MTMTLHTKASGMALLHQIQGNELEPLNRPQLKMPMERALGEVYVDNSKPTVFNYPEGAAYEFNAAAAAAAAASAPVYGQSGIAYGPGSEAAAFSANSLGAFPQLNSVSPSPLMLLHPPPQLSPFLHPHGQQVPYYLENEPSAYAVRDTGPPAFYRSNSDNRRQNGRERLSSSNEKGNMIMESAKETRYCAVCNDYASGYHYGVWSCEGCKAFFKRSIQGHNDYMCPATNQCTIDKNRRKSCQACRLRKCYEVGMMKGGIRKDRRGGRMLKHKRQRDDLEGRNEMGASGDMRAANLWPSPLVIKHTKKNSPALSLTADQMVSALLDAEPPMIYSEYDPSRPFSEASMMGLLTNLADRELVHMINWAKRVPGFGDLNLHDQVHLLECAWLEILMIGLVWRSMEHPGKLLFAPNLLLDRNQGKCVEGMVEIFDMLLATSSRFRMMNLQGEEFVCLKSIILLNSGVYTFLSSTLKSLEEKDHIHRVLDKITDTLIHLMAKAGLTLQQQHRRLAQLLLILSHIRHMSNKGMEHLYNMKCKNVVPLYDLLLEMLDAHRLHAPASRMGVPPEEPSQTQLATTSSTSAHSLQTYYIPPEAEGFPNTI

[12] = Biodistribution of [18F]FEDPN in beta estrogen receptor knock out mouse heart after 1 h; (n=3); assay type: ADME, organism-based; conditions: in vivo; method in brief: as §2
[13] = Biodistribution of [18F]FEDPN in beta estrogen receptor knock out mouse lung after 30 min; (n=3); assay type: ADME, organism-based; conditions: in vivo, 0.5 h; method in brief: as §2
[14] = Biodistribution of [18F]-FEDPN in rat muscle after 2 hr when given in tail vein; (n=5); assay type: ADME, organism-based, Muscle tissue; conditions: in vivo, iv; method in brief: as §3
[15] = Biodistribution of [18F]FEDPN in alpha estrogen receptor knock out mouse muscle after 30 min; (n=3); assay type: ADME, organism-based, Muscle tissue; conditions: in vivo, 0.5 h; method in brief: as §2
[16] = Biodistribution of [18F]-FEDPN in rat lung after 1 hr block when given in tail vein; (n=5); assay type: ADME, organism-based; conditions: in vivo, iv; method in brief: as §3
[17] = Biodistribution of [18F]FEDPN in alpha estrogen receptor knock out mouse ovaries after 2 h; (n=3); assay type: ADME, organism-based, Female gonad; conditions: in vivo; method in brief: as §2
[18] = Biodistribution of [18F]FEDPN in beta estrogen receptor knock out mouse uterus after 2 h; (n=3); assay type: ADME, organism-based; conditions: in vivo
Method in brief: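 αERKO and βERKO mice were fed estrogen-free chow and staged by daily vaginal smears. Mice in a nonestrous stage each received 11 µCi tracer in 130 µL 10% ethanol/saline. Organs were taken at 30 min, 1 h or 2 h and gamma-counted. Uptake is expressed as %ID/g ± SD, three animals per point.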

[19] = Biodistribution of [18F]FEDPN in beta estrogen receptor knock out mouse muscle after 1 h; (n=3); assay type: ADME, organism-based, Muscle tissue; conditions: in vivo; method in brief: as §2
[20] = Biodistribution of [18F]FEDPN in alpha estrogen receptor knock out mouse ovaries after 30 min; (n=3); assay type: ADME, organism-based, Female gonad; conditions: in vivo, 0.5 h; method in brief: as §2
[21] = Biodistribution of [18F]-FEDPN in alpha estrogen receptor knock out mouse spleen after 1 h; (n=3); assay type: ADME, organism-based; conditions: in vivo; method in brief: as §1
[22] = Biodistribution of [18F]-FES in beta estrogen receptor knock out mouse lung after 2 h; (n=3); assay type: ADME, organism-based; conditions: in vivo
Method in brief: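 Female βERKO mice in estrus were used because repeated swabbing had induced pseudopregnancy. They were fed estrogen-free chow. Each received 13 µCi [18F]FES in 100 µL 10% ethanol/saline and was sacrificed at 30 min, 1 h or 2 h (n = 3 each). Tissue uptake is given as %ID/g ± SD.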

[23] = Biodistribution of [18F]FES in beta estrogen receptor knock out mouse uterus after 1 h; (n=3); assay type: ADME, organism-based; conditions: in vivo
[24] = Biodistribution of [18F]-FES in alpha estrogen receptor knock out mouse liver after 1 h; (n=3); assay type: ADME, organism-based; conditions: in vivo
Method in brief: (§4)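 Female αERKO mice were rested 48 h after shipping and fed estrogen-free chow. They were staged by daily vaginal smears and studied in diestrus. Each received 13 µCi [18F]FES in 100 µL 10% ethanol/saline and was sacrificed at 30 min, 1 h or 2 h (n = 3 per time). Tissue uptake is given as %ID/g ± SD.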

[25] = Biodistribution of [18F]FES in alpha estrogen receptor knock out mouse bone after 1 h; (n=3); assay type: ADME, organism-based, Bone element; conditions: in vivo; method in brief: as §4
[26] = Biodistribution of [18F]FES in alpha estrogen receptor knock out mouse spleen after 1 h; (n=3); assay type: ADME, organism-based; conditions: in vivo
[27] = Biodistribution of [18F]FES in alpha estrogen receptor knock out mouse heart after 1 h; (n=3); assay type: ADME, organism-based; conditions: in vivo
Method in brief: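 Female αERKO mice rested 48 h after shipping and fed estrogen-free chow. Estrous stage was checked by daily vaginal smears, and mice were used in diestrus. Each received 13 µCi [18F]FES in 100 µL 10% ethanol/saline. Animals were sacrificed at 30 min, 1 h or 2 h (n = 3 each). Tissue uptake is reported as %ID/g ± SD.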

[28] = Biodistribution of [18F]-FES in alpha estrogen receptor knock out mouse brain after 2 h; (n=3); assay type: ADME, organism-based; conditions: in vivo
Method in brief: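 αERKO mice staged in diestrus by vaginal smear after rest on estrogen-free chow. Injected with 13 µCi [18F]FES in 100 µL of 10% ethanol/saline and killed at 30 min, 1 h or 2 h (n=3 each). Tissues weighed and gamma-counted, reported as %ID/g ± SD.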

[29] = Biodistribution of [18F]FES in alpha estrogen receptor knock out mouse uterus after 1 h; (n=3); assay type: ADME, organism-based; conditions: in vivo
[30] = Biodistribution of [18F]FES in alpha estrogen receptor knock out mouse liver after 2 h; (n=3); assay type: ADME, organism-based; conditions: in vivo; method in brief: as §4
[31] = Biodistribution of [18F]FES in beta estrogen receptor knock out mouse liver after 2 h; (n=3); assay type: ADME, organism-based; conditions: in vivo
[32] = Biodistribution of [18F]FES in alpha estrogen receptor knock out mouse lung after 1 h; (n=3); assay type: ADME, organism-based; conditions: in vivo
[33] = Biodistribution of [18F]FES in beta estrogen receptor knock out mouse bone after 2 h; (n=3); assay type: ADME, organism-based, Bone element; conditions: in vivo

Q: Which Biodistribution [1] does the source give for N#C[C@H](c1ccc(O)cc1)[C@@H](CCF)c1ccc(O)cc1 here?
A: 0.73 %ID/g

Q: And the Biodistribution [2]?
A: 1.11 %ID/g

Q: And the Biodistribution [3]?
A: 1.45 %ID/g

Q: What about the Biodistribution [4] of the same molecule?
A: 0.08 %ID/g

Q: And the Biodistribution [5]?
A: 2.97 %ID/g

Q: And the Biodistribution [6]?
A: 0.67 %ID/g

Q: What about the Biodistribution [7] of the same molecule?
A: 5.15 %ID/g

Q: What about the Biodistribution [8] of the same molecule?
A: 0.41 %ID/g

Q: What about the Biodistribution [9] of the same molecule?
A: 1.6 %ID/g

Q: And the Biodistribution [10]?
A: 0.74 %ID/g

Q: And the Ratio [11]?
A: 1.46

Q: And the Biodistribution [12]?
A: 0.43 %ID/g

Q: And the Biodistribution [13]?
A: 5.38 %ID/g

Q: What about the Biodistribution [14] of the same molecule?
A: 0.09 %ID/g

Q: What about the Biodistribution [15] of the same molecule?
A: 1.21 %ID/g

Q: And the Biodistribution [16]?
A: 0.27 %ID/g

Q: And the Biodistribution [17]?
A: 0.28 %ID/g

Q: And the Biodistribution [18]?
A: 0.31 %ID/g

Q: What about the Biodistribution [19] of the same molecule?
A: 0.75 %ID/g

Q: What about the Biodistribution [20] of the same molecule?
A: 1.06 %ID/g

Q: What about the Biodistribution [21] of the same molecule?
A: 0.61 %ID/g

Q: What does the source list for C[C@]12CC[C@@H]3c4ccc(O)cc4CC[C@H]3[C@@H]1C[C@@H](F)[C@@H]2O [FLUOROESTRADIOL]?
A: Biodistribution [22]: 0.54 %ID/g; Biodistribution [23]: 9.81 %ID/g; Biodistribution [24]: 5.24 %ID/g; Biodistribution [25]: 0.24 %ID/g; Biodistribution [26]: 0.19 %ID/g; Biodistribution [27]: 0.15 %ID/g; Biodistribution [28]: 0.03 %ID/g; Biodistribution [29]: 0.82 %ID/g; Biodistribution [30]: 3.67 %ID/g; Biodistribution [31]: 4.54 %ID/g; Biodistribution [32]: 0.39 %ID/g; Biodistribution [33]: 0.53 %ID/g
